These results are taken from ChEMBL document CHEMBL1134949, “New irreversible adenosine A(1) antagonists based on FSCPX” (Bioorg Med Chem Lett, 2002).

Several values for one entry are separate records, joined by “and”; a condition that tells them apart may be missing. Equal entries are not always repeated.

The target of experiment [1] is T1, Adenosine receptor A1 (Homo sapiens) (UniProt P30542).
T1 sequence (whole entry): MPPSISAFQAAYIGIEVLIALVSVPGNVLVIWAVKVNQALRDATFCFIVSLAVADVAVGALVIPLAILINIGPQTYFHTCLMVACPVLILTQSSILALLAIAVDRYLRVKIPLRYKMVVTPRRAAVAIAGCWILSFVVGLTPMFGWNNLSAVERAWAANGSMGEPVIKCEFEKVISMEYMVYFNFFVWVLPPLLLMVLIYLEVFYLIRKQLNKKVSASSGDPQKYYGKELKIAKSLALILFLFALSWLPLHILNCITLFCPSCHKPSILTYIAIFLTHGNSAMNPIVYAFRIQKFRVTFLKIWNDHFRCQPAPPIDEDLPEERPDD
Briefly: Percentage loss of [3H]DPCPX binding to Adenosine A1 receptor in the presence of Xanthine derivative at 100 nM from DDT1 MF2 cells. The class given is cell-based. In outline: (§1)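 DDT1 MF-2 cells preincubated with or without antagonist (5 or 100 nM) for 30 min at 30 °C, then 10 cell wash cycles to remove unbound ligand. Membranes then prepared and assayed for [3H]DPCPX Bmax and KD. Receptor loss is the reduction in Bmax versus control. Mean ± SE, n = 3-6.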

Experiment [2] concerns the target T1, Adenosine receptor A1 (Homo sapiens). The experiment is described as follows: Percentage loss of [3H]-DPCPX binding to Adenosine A1 receptor in the presence of Xanthine derivative at 5 nM from DDT1 MF2 cells. The class given is cell-based. The procedure, abridged: as §1
Experiment [3] is described as follows: Equilibrium dissociation constant for [3H]DPCPX binding to Adenosine A1 receptor from DDT1 MF2 cell membranes.
A short description of experiment [4]: Inhibitory concentration against [3H]DPCPX binding to Adenosine A1 receptor from DDT1 MF2 cells.

Broadly, the Kd is a measure of binding affinity in units of concentration. Higher therefore signals weaker binding. Usually IC50 stands for the concentration at which inhibition is half-maximal. A higher IC50 goes with lower potency.

For the molecule `CCCn1c(=O)c2nc(C3CCCC3)[nH]c2n(CCCCC(=O)c2ccc(S(=O)(=O)F)cc2)c1=O`, the Loss in experiment [1] amounted to 73%; in experiment [2], 51%.
`CCCn1c(=O)c2nc(C3CCCC3)[nH]c2n(CCCNC(=O)c2ccc(S(=O)(=O)F)cc2)c1=O`: the Kd in experiment [3] is 360 pM and 310 pM. Also, the 50% inhibitory concentration (IC50) in experiment [4] came to 21000 pM.
Take `CCCn1c(=O)c2nc(C3CCCCC3)[nH]c2n(CCCCC(=O)c2ccc(S(=O)(=O)F)cc2)c1=O`: the Loss in experiment [1] is 78%; in experiment [2], 56%.
For `CCCn1c(=O)c2nc(C3CC4CCC3C4)[nH]c2n(CCCCC(=O)c2ccc(S(=O)(=O)F)cc2)c1=O` (stereo not drawn) the same measures were 81% and 50%.
